One molecule from ChEMBL document CHEMBL1148356, “Synthesis and biological evaluation of 3-heterocyclyl-7,8,9,10-tetrahydro-(7,10-ethano)-1,2,4-triazolo[3,4-a]phthalazines and analogues as subtype-selective inverse agonists for the GABA(A)alpha5 benzodiazepine binding site” (J Med Chem, 2004) can be followed below.

A short description of series [1]: Oral bioavailability in rat. In kind it is ADME, organism-based. To be noted: in vivo. In outline: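 Male SD rats with jugular cannulas were fasted overnight and dosed either by tail-vein IV bolus or orally (n = 3 per route). Serial jugular blood samples were taken up to 8 h. Plasma was frozen at −20 °C, protein-precipitated with acetonitrile containing internal standard, and quantified by LC-MS/MS.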

Series [2] deals with T1, GABA-A receptor; alpha-5/beta-3/gamma-2 (Homo sapiens, UniProt P18507+P28472+P31644).
T1 sequence (P18507 whole entry): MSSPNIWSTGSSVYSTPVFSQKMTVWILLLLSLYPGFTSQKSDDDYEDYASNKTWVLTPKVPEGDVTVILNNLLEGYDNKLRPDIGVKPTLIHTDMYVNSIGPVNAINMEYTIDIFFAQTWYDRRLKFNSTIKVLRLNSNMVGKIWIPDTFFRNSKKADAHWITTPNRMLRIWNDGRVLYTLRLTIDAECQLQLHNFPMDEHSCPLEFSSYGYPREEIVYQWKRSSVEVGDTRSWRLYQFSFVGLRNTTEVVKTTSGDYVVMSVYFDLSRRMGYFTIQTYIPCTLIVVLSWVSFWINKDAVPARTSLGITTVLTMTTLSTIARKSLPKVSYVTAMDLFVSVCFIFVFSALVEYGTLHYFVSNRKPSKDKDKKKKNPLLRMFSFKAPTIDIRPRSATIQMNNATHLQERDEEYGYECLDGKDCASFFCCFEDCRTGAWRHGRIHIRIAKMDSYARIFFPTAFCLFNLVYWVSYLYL
T1 sequence (P28472 whole entry): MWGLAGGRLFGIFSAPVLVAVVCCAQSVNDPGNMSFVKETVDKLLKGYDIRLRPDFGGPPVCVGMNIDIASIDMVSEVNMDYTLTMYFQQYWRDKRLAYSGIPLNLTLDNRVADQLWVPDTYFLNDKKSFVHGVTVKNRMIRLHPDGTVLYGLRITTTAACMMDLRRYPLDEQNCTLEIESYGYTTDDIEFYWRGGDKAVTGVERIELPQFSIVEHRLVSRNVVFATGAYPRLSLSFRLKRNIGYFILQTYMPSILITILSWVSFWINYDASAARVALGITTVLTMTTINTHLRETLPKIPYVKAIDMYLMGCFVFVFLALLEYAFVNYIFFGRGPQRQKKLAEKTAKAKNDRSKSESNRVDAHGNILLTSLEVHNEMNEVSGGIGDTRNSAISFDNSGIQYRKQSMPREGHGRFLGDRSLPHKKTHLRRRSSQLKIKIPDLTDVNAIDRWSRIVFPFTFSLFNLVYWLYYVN
T1 sequence (P31644 whole entry): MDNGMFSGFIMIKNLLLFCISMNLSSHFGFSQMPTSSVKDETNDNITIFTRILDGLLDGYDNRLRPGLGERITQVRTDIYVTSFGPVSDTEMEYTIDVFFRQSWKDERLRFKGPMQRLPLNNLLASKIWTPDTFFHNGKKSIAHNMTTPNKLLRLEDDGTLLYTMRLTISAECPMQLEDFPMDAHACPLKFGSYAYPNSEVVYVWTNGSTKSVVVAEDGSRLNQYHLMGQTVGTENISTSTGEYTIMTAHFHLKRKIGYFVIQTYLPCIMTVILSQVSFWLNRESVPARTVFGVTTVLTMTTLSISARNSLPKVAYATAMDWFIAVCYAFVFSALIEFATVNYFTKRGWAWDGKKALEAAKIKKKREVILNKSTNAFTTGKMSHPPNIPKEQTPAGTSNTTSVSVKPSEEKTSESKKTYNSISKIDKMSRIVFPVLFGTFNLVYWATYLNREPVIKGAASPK
The experiment in a line: Effective concentration against human Alpha-5-beta-3-gamma-2 GABA-A receptor was determined. In kind it is functional. In outline: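 Whole-cell patch clamp was run on Ltk- cells stably expressing human α5β3γ2s. Bath solution was NaCl/NaHCO3/glucose buffer, pH 7.2. Pipettes held 130 mM CsCl, 10 mM EGTA, 3 mM Mg-ATP, pH 7.3. Drug was applied by double-barreled pipette with an EC20 GABA concentration, and concentration–response data were fitted to a Hill equation for EC50. Values are mean ± SEM of at least five fitted curves, with at least five cells per point.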

Series [3] addresses T2, GABA-A receptor; alpha-2/beta-3/gamma-2 (Homo sapiens, UniProt P18507+P28472+P47869).
T2 sequence (P18507 whole entry): T1 sequence (P18507 whole entry)
T2 sequence (P28472 whole entry): T1 sequence (P28472 whole entry)
T2 sequence (P47869 whole entry): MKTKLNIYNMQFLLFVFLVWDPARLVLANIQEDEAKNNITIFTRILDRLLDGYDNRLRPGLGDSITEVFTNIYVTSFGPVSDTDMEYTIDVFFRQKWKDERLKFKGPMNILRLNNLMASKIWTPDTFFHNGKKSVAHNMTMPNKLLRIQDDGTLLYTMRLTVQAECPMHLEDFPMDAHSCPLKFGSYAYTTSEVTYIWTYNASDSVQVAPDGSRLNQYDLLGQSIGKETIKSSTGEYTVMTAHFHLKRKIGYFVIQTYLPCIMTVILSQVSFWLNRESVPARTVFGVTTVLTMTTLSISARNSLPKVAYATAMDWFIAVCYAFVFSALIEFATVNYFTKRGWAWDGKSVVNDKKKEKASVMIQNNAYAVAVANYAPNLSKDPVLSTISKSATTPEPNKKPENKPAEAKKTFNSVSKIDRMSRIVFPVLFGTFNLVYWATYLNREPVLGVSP
Nature of the series: Binding affinity towards human gamma-aminobutyric-acid A receptor alpha-2-beta-3-gamma-2 using [3H]Ro-151788 expressed in L(tk-) cells. Type of series: cell-based.

Series [4] concerns the target GABA-A receptor; alpha-3/beta-3/gamma-2 (Homo sapiens) (UniProt P18507+P28472+P34903). Nature of the series: Percent change in electrophysiological response in Xenopus oocytes expressing Alpha3-beta3-gamma2 GABA-A receptor. As to conditions: Oocyte. Type of series: functional, cell-based. In outline:
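Two-electrode voltage clamp on Xenopus oocytes injected with human GABA-A subunit cDNAs, 24-72 h expression, perfused with modified Barth's medium at pH 7.5, clamped between -40 and -70 mV. The GABA EC20 was titrated against a 3 mM GABA maximum. […] Result is % change of control current, mean ± SE of ≥4 oocytes.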

Series [5] has as its target GABA-A receptor; alpha-6/beta-3/gamma-2 (Homo sapiens, UniProt P18507+P28472+Q16445). Nature of the series: Inhibition of [3H]Ro-151788 binding to human alpha-6-beta-3-gamma-2 GABA-A receptor expressed in L(tk-) cells. Type of series: cell-based.

Chain of GABA-A receptor; alpha-6/beta-3/gamma-2 (Q16445 whole entry, one chain of several): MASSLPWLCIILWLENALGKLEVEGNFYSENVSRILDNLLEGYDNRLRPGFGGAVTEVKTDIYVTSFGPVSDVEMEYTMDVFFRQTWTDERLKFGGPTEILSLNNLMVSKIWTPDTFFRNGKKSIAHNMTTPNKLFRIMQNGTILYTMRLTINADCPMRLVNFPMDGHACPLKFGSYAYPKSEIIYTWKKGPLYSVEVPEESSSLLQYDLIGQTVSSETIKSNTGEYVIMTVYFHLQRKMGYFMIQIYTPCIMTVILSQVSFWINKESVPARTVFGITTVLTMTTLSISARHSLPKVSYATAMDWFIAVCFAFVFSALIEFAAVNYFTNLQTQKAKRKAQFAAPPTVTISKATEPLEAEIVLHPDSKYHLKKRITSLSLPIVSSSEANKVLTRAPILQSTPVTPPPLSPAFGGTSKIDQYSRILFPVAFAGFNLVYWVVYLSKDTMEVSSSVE

On to `Cc1cc(-c2nnc3c4ccccc4c(OCc4ccccn4)nn23)no1`, for which the bioavailability in series [1] came to 41%. Moreover, the EC50 in series [2] was determined as 2.5 nM. Further, the inhibition constant Ki in series [3] came to 2.7 nM; in series [5], 4410 nM. Also, the Efficacy in series [4] is -4%.
